Test results reported in ChEMBL document CHEMBL1147862, “Studies on synthesis and pharmacological activities of 3,6-disubstituted-1,2,4-triazolo[3,4-b]-1,3,4-thiadiazoles and their dihydro analogues” (2007).

Tests used:
Type in all cases: functional
Rattus norvegicus [1] = assay: Antiinflammatory activity in Wistar Albino rat assessed as inhibition of carrageenan-induced paw oedema at 20 mg/kg after 2 hrs relative to control
Outline: (§1)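 Wistar albino rats, 150–200 g, six per group, dosed orally with a 20 mg/kg suspension; control gets 0.1 ml 1% gum acacia. After 30 min, 0.1 ml 1% carrageenan in saline is injected subplantar into the right hind paw. Paw volume is read by plethysmograph at 0–4 h. Inhibition = 100(1 − Vtest/Vcontrol) on mean volume increase.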

Staphylococcus aureus [2] = assay: Antibacterial activity against Staphylococcus aureus at 30 ug/ml by agar plate diffusion technique; conditions: read-out: IZ
Aspergillus niger [3] = assay: Antifungal activity against Aspergillus niger at 10 ug/ml by paper disc method; conditions: read-out: IZ
Bacillus subtilis [4] = assay: Antibacterial activity against Bacillus subtilis at 30 ug/ml by agar plate diffusion technique; conditions: read-out: IZ
Candida albicans [5] = assay: Antifungal activity against Candida albicans at 10 ug/ml by paper disc method; conditions: read-out: IZ
Candida albicans [6] = assay: Antifungal activity against Candida albicans at 30 ug/ml by paper disc method; conditions: read-out: IZ
Aspergillus niger [7] = assay: Antifungal activity against Aspergillus niger at 30 ug/ml by paper disc method; conditions: read-out: IZ
Aspergillus niger [8] = assay: Antifungal activity against Aspergillus niger at 20 ug/ml by paper disc method; conditions: read-out: IZ
Mus musculus [9] = assay: Analgesic activity in Swiss mouse assessed as increase in reaction time at 20 mg/kg, po after 60 mins by Eddy's hot plate technique
Outline: (§2)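 Swiss mice of either sex, 25–35 g, placed one at a time on a hot plate held at 55 °C. End point is paw licking or jumping, whichever comes first, with a 15 s cut-off to avoid paw injury. Reaction time is recorded and reported as percent increase in reaction time.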

Bacillus subtilis [10] = assay: Antibacterial activity against Bacillus subtilis at 20 ug/ml by agar plate diffusion technique; conditions: read-out: IZ
Rattus norvegicus [11] = assay: Antiinflammatory activity in Wistar Albino rat assessed as inhibition of carrageenan-induced paw oedema at 20 mg/kg after 1 hr relative to control; outline: as §1
Bacillus subtilis [12] = assay: Antibacterial activity against Bacillus subtilis at 10 ug/ml by agar plate diffusion technique; conditions: read-out: IZ
Escherichia coli [13] = assay: Antibacterial activity against Escherichia coli at 10 ug/ml by agar plate diffusion technique; conditions: read-out: IZ
Rattus norvegicus [14] = assay: Antiinflammatory activity in Wistar Albino rat assessed as inhibition of carrageenan-induced paw oedema at 20 mg/kg after 4 hrs relative to control; outline: as §1
Pseudomonas aeruginosa [15] = assay: Antibacterial activity against Pseudomonas aeruginosa at 10 ug/ml by agar plate diffusion technique; conditions: read-out: IZ
Staphylococcus aureus [16] = assay: Antibacterial activity against Staphylococcus aureus at 10 ug/ml by agar plate diffusion technique; conditions: read-out: IZ
Staphylococcus aureus [17] = assay: Antibacterial activity against Staphylococcus aureus at 20 ug/ml by agar plate diffusion technique; conditions: read-out: IZ
Mus musculus [18] = assay: Analgesic activity in Swiss mouse assessed as increase in reaction time at 20 mg/kg, po after 30 mins by Eddy's hot plate technique; outline: as §2
Pseudomonas aeruginosa [19] = assay: Antibacterial activity against Pseudomonas aeruginosa at 20 ug/ml by agar plate diffusion technique; conditions: read-out: IZ
Candida albicans [20] = assay: Antifungal activity against Candida albicans at 20 ug/ml by paper disc method; conditions: read-out: IZ
Escherichia coli [21] = assay: Antibacterial activity against Escherichia coli at 30 ug/ml by agar plate diffusion technique; conditions: read-out: IZ
Rattus norvegicus [22] = assay: Antiinflammatory activity in Wistar Albino rat assessed as inhibition of carrageenan-induced paw oedema at 20 mg/kg after 3 hrs relative to control; outline: as §1
Mus musculus [23] = assay: Analgesic activity in Swiss mouse assessed as increase in reaction time at 20 mg/kg, po after 90 mins by Eddy's hot plate technique; outline: as §2
Escherichia coli [24] = assay: Antibacterial activity against Escherichia coli at 20 ug/ml by agar plate diffusion technique; conditions: read-out: IZ
Pseudomonas aeruginosa [25] = assay: Antibacterial activity against Pseudomonas aeruginosa at 30 ug/ml by agar plate diffusion technique; conditions: read-out: IZ

Cc1occc1-c1nnc2n1NC(c1cccn1C)S2 (stereo not given)
inhibition in vivo at 20 mg/kg (Rattus norvegicus [1]): 18.9% | zone of inhibition at 30 µg/mL (Staphylococcus aureus [2]): 11.2 mm | zone of inhibition at 10 µg/mL (Aspergillus niger [3]): 4.93 mm | zone of inhibition at 30 µg/mL (Bacillus subtilis [4]): 11.4 mm | zone of inhibition at 10 µg/mL (Candida albicans [5]): 4.5 mm | zone of inhibition at 30 µg/mL (Candida albicans [6]): 13.2 mm | zone of inhibition at 30 µg/mL (Aspergillus niger [7]): 13.7 mm | zone of inhibition at 20 µg/mL (Aspergillus niger [8]): 8.08 mm | Activity (Mus musculus [9]): 16.8% | zone of inhibition at 20 µg/mL (Bacillus subtilis [10]): 7.48 mm | inhibition in vivo at 20 mg/kg (Rattus norvegicus [11]): 14.6% | zone of inhibition at 10 µg/mL (Bacillus subtilis [12]): 4.52 mm | zone of inhibition at 10 µg/mL (Escherichia coli [13]): 4.11 mm | inhibition in vivo at 20 mg/kg (Rattus norvegicus [14]): 22.4% | zone of inhibition at 10 µg/mL (Pseudomonas aeruginosa [15]): 4.36 mm | zone of inhibition at 10 µg/mL (Staphylococcus aureus [16]): 4.42 mm | zone of inhibition at 20 µg/mL (Staphylococcus aureus [17]): 6.23 mm | Activity (Mus musculus [18]): 7.55% | zone of inhibition at 20 µg/mL (Pseudomonas aeruginosa [19]): 7.9 mm | zone of inhibition at 20 µg/mL (Candida albicans [20]): 8.06 mm | zone of inhibition at 30 µg/mL (Escherichia coli [21]): 12.1 mm | inhibition in vivo at 20 mg/kg (Rattus norvegicus [22]): 21.5% | Activity (Mus musculus [23]): 21.96% | zone of inhibition at 20 µg/mL (Escherichia coli [24]): 7.19 mm | zone of inhibition at 30 µg/mL (Pseudomonas aeruginosa [25]): 13.2 mm

COc1ccc(Cl)c(-c2nnc3n2NC(c2ccc[nH]2)S3)c1 (stereo not given)
inhibition in vivo at 20 mg/kg (Rattus norvegicus [1]): 15.2% | zone of inhibition at 30 µg/mL (Staphylococcus aureus [2]): 8.33 mm | zone of inhibition at 10 µg/mL (Aspergillus niger [3]): 4.89 mm | zone of inhibition at 30 µg/mL (Bacillus subtilis [4]): 8.33 mm | zone of inhibition at 10 µg/mL (Candida albicans [5]): 4.61 mm | zone of inhibition at 30 µg/mL (Candida albicans [6]): 13.4 mm | zone of inhibition at 30 µg/mL (Aspergillus niger [7]): 12.3 mm | zone of inhibition at 20 µg/mL (Aspergillus niger [8]): 9.17 mm | Activity (Mus musculus [9]): 14.48% | zone of inhibition at 20 µg/mL (Bacillus subtilis [10]): 4 mm | inhibition in vivo at 20 mg/kg (Rattus norvegicus [11]): 12.8% | zone of inhibition at 10 µg/mL (Bacillus subtilis [12]): 1.67 mm | zone of inhibition at 10 µg/mL (Escherichia coli [13]): 4.71 mm | inhibition in vivo at 20 mg/kg (Rattus norvegicus [14]): 20.6% | zone of inhibition at 10 µg/mL (Pseudomonas aeruginosa [15]): 1.33 mm | zone of inhibition at 10 µg/mL (Staphylococcus aureus [16]): 1.33 mm | zone of inhibition at 20 µg/mL (Staphylococcus aureus [17]): 4.33 mm | Activity (Mus musculus [18]): 4.86% | zone of inhibition at 20 µg/mL (Pseudomonas aeruginosa [19]): 4.33 mm | zone of inhibition at 20 µg/mL (Candida albicans [20]): 8.82 mm | zone of inhibition at 30 µg/mL (Escherichia coli [21]): 14.3 mm | inhibition in vivo at 20 mg/kg (Rattus norvegicus [22]): 18.4% | Activity (Mus musculus [23]): 21.1% | zone of inhibition at 20 µg/mL (Escherichia coli [24]): 7.9 mm | zone of inhibition at 30 µg/mL (Pseudomonas aeruginosa [25]): 8 mm

COc1ccc2[nH]c(C)c(Cc3nn4c(Cc5ccc(OC)c(OC)c5)nnc4s3)c2c1
inhibition in vivo at 20 mg/kg (Rattus norvegicus [1]): 16.2% | zone of inhibition at 30 µg/mL (Staphylococcus aureus [2]): 12 mm | zone of inhibition at 10 µg/mL (Aspergillus niger [3]): 4.9 mm | zone of inhibition at 30 µg/mL (Bacillus subtilis [4]): 12.3 mm | zone of inhibition at 10 µg/mL (Candida albicans [5]): 4.62 mm | zone of inhibition at 30 µg/mL (Candida albicans [6]): 12.1 mm | zone of inhibition at 30 µg/mL (Aspergillus niger [7]): 10.8 mm | zone of inhibition at 20 µg/mL (Aspergillus niger [8]): 7.58 mm | Activity (Mus musculus [9]): 27.82% | zone of inhibition at 20 µg/mL (Bacillus subtilis [10]): 7.21 mm | inhibition in vivo at 20 mg/kg (Rattus norvegicus [11]): 10.5% | zone of inhibition at 10 µg/mL (Bacillus subtilis [12]): 4.07 mm | zone of inhibition at 10 µg/mL (Escherichia coli [13]): 4.48 mm | inhibition in vivo at 20 mg/kg (Rattus norvegicus [14]): 28.4% | zone of inhibition at 10 µg/mL (Pseudomonas aeruginosa [15]): 4.04 mm | zone of inhibition at 10 µg/mL (Staphylococcus aureus [16]): 4.06 mm | zone of inhibition at 20 µg/mL (Staphylococcus aureus [17]): 8.08 mm | Activity (Mus musculus [18]): 19.23% | zone of inhibition at 20 µg/mL (Pseudomonas aeruginosa [19]): 7.42 mm | zone of inhibition at 20 µg/mL (Candida albicans [20]): 8.02 mm | zone of inhibition at 30 µg/mL (Escherichia coli [21]): 12.4 mm | inhibition in vivo at 20 mg/kg (Rattus norvegicus [22]): 21.4% | Activity (Mus musculus [23]): 29.04% | zone of inhibition at 20 µg/mL (Escherichia coli [24]): 7.42 mm | zone of inhibition at 30 µg/mL (Pseudomonas aeruginosa [25]): 12.6 mm

COc1ccc(Cl)c(-c2nnc3sc(-c4ccnc5ccccc45)nn23)c1
inhibition in vivo at 20 mg/kg (Rattus norvegicus [1]): 14.3% | zone of inhibition at 30 µg/mL (Staphylococcus aureus [2]): 18.1 mm | zone of inhibition at 10 µg/mL (Aspergillus niger [3]): 6.4 mm | zone of inhibition at 30 µg/mL (Bacillus subtilis [4]): 18.8 mm | zone of inhibition at 10 µg/mL (Candida albicans [5]): 6.48 mm | zone of inhibition at 30 µg/mL (Candida albicans [6]): 18 mm | zone of inhibition at 30 µg/mL (Aspergillus niger [7]): 19.1 mm | zone of inhibition at 20 µg/mL (Aspergillus niger [8]): 12.8 mm | Activity (Mus musculus [9]): 17.24% | zone of inhibition at 20 µg/mL (Bacillus subtilis [10]): 13.1 mm | inhibition in vivo at 20 mg/kg (Rattus norvegicus [11]): 11.1% | zone of inhibition at 10 µg/mL (Bacillus subtilis [12]): 7.68 mm | zone of inhibition at 10 µg/mL (Escherichia coli [13]): 8.28 mm | inhibition in vivo at 20 mg/kg (Rattus norvegicus [14]): 20.9% | zone of inhibition at 10 µg/mL (Pseudomonas aeruginosa [15]): 7.82 mm | zone of inhibition at 10 µg/mL (Staphylococcus aureus [16]): 7.21 mm | zone of inhibition at 20 µg/mL (Staphylococcus aureus [17]): 13.2 mm | Activity (Mus musculus [18]): 7.69% | zone of inhibition at 20 µg/mL (Pseudomonas aeruginosa [19]): 13.3 mm | zone of inhibition at 20 µg/mL (Candida albicans [20]): 13.9 mm | zone of inhibition at 30 µg/mL (Escherichia coli [21]): 18.8 mm | inhibition in vivo at 20 mg/kg (Rattus norvegicus [22]): 18.6% | Activity (Mus musculus [23]): 23.84% | zone of inhibition at 20 µg/mL (Escherichia coli [24]): 14.5 mm | zone of inhibition at 30 µg/mL (Pseudomonas aeruginosa [25]): 18.7 mm
